{
  "source": "ChEMBL document CHEMBL5055631",
  "about": "“Antitumor properties of novel sesquiterpene lactone analogs as NFκB inhibitors that bind to the IKKβ ubiquitin-like domain (ULD)” (Eur J Med Chem, 2021)",
  "format_in_all_cases": "functional",
  "key": {"IGROV-1": {"test_system": "IGROV-1", "test": "Anticancer activity against human IGROV-1 cells assessed as cell growth inhibition incubated for 48 hrs by SRB method", "procedure,_shortened": "(§1)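 NCI-60 panel (DTP). Cells in RPMI 1640 with 5% FBS, 2 mM L-glutamine, seeded at 5,000–40,000 per well by doubling time and preincubated 24 h at 37 °C, 5% CO2. Time-zero plates TCA-fixed. DMSO stocks diluted in medium with gentamicin, tested at 100 μM, 10 μM, 1 μM, 0.1 μM and 10 nM for 48 h. Cells fixed with cold TCA, stained with SRB, absorbance read at 515 nm.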"}, "UO-31": {"test_system": "UO-31", "test": "Anticancer activity against human UO-31 cells assessed as cell growth inhibition incubated for 48 hrs by SRB method", "procedure,_shortened": "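NCI-60 panel, SRB assay. Time-zero plates were TCA-fixed. Compounds came from DMSO stocks and were tested at 100 μM, 10 μM, 1 μM, 0.1 μM and 10 nM for 48 h. Cells were fixed with cold TCA and stained with 0.4% SRB, and the dye was solubilized in 10 mM Tris base with A515 read.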"}, "HOP-92": {"test_system": "HOP-92", "test": "Anticancer activity against human HOP-92 cells assessed as cell growth inhibition incubated for 48 hrs by SRB method"}, "CAKI-1": {"test_system": "CAKI-1", "test": "Anticancer activity against human CAKI-1 cells assessed as cell growth inhibition incubated for 48 hrs by SRB method", "procedure,_shortened": "as §1"}, "OVCAR-5": {"test_system": "OVCAR-5", "test": "Anticancer activity against human OVCAR-5 cells assessed as cell growth inhibition incubated for 48 hrs by SRB method"}, "LOX IMVI": {"test_system": "LOX IMVI", "test": "Anticancer activity against human LOX IMVI cells assessed as cell growth inhibition incubated for 48 hrs by SRB method"}, "UACC-62": {"test_system": "UACC-62", "test": "Anticancer activity against human UACC-62 cells assessed as cell growth inhibition incubated for 48 hrs by SRB method", "procedure,_shortened": "(§2)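 NCI-60 panel, SRB assay. Cells grown in RPMI 1640 with 5% FBS and 2 mM L-glutamine, seeded at 5,000–40,000 cells/well depending on doubling time, and preincubated 24 h at 37 °C with 5% CO2. Time-zero plates were TCA-fixed. Compounds came from DMSO stocks and were tested at 100 μM, 10 μM, 1 μM, 0.1 μM and 10 nM for 48 h. Cells were fixed with cold TCA and stained with 0.4% SRB, and the dye was solubilized in 10 mM Tris base with A515 read.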"}, "EKVX": {"test_system": "EKVX", "test": "Anticancer activity against human EKVX cells assessed as cell growth inhibition incubated for 48 hrs by SRB method", "procedure,_shortened": "as §1"}, "U-251": {"test_system": "U-251", "test": "Anticancer activity against human U-251 cells assessed as cell growth inhibition incubated for 48 hrs by SRB method", "procedure,_shortened": "as §2"}, "SW-620": {"test_system": "SW-620", "test": "Anticancer activity against human SW-620 cells assessed as cell growth inhibition incubated for 48 hrs by SRB method"}, "HCT-15": {"test_system": "HCT-15", "test": "Anticancer activity against human HCT-15 cells assessed as cell growth inhibition incubated for 48 hrs by SRB method", "procedure,_shortened": "as §1"}, "HCT-116": {"test_system": "HCT-116", "test": "Anticancer activity against human HCT-116 cells assessed as cell growth inhibition incubated for 48 hrs by SRB method", "procedure,_shortened": "as §1"}, "Malme-3M": {"test_system": "Malme-3M", "test": "Anticancer activity against human MALME-3M cells assessed as cell growth inhibition incubated for 48 hrs by SRB method"}, "NCI-H522": {"test_system": "NCI-H522", "test": "Anticancer activity against human NCI-H522 cells assessed as cell growth inhibition incubated for 48 hrs by SRB method"}, "OVCAR-8": {"test_system": "OVCAR-8", "test": "Anticancer activity against human OVCAR-8 cells assessed as cell growth inhibition incubated for 48 hrs by SRB method", "procedure,_shortened": "as §1"}, "[1]": {"test": "Anticancer activity against human HS 578T cells assessed as cell growth inhibition incubated for 48 hrs by SRB method"}, "MDA-MB-468": {"test_system": "MDA-MB-468", "test": "Anticancer activity against human MDA-MB-468 cells assessed as cell growth inhibition incubated for 48 hrs by SRB method", "procedure,_shortened": "as §1"}, "OVCAR-4": {"test_system": "OVCAR-4", "test": "Anticancer activity against human OVCAR-4 cells assessed as cell growth inhibition incubated for 48 hrs by SRB method"}, "TK-10": {"test_system": "TK-10", "test": "Anticancer activity against human TK-10 cells assessed as cell growth inhibition incubated for 48 hrs by SRB method", "procedure,_shortened": "as §2"}, "KM12": {"test_system": "KM12", "test": "Anticancer activity against human KM12 cells assessed as cell growth inhibition incubated for 48 hrs by SRB method", "procedure,_shortened": "as §1"}, "M14": {"test_system": "M14", "test": "Anticancer activity against human M14 cells assessed as cell growth inhibition incubated for 48 hrs by SRB method", "procedure,_shortened": "as §1"}, "SF-539": {"test_system": "SF-539", "test": "Anticancer activity against human SF-539 cells assessed as cell growth inhibition incubated for 48 hrs by SRB method"}, "RXF 393": {"test_system": "RXF 393", "test": "Anticancer activity against human RXF 393 cells assessed as cell growth inhibition incubated for 48 hrs by SRB method", "procedure,_shortened": "as §1"}, "HT-29": {"test_system": "HT-29", "test": "Anticancer activity against human HT29 cells assessed as cell growth inhibition incubated for 48 hrs by SRB method", "procedure,_shortened": "as §1"}, "K562": {"test_system": "K562", "test": "Anticancer activity against human K562 cells assessed as cell growth inhibition incubated for 48 hrs by SRB method"}, "SNB-75": {"test_system": "SNB-75", "test": "Anticancer activity against human SNB-75 cells assessed as cell growth inhibition incubated for 48 hrs by SRB method"}, "CCRF-CEM": {"test_system": "CCRF-CEM", "test": "Anticancer activity against human CCRF-CEM cells assessed as cell growth inhibition incubated for 48 hrs by sulforhodamine B assay"}, "NCI/ADR-RES": {"test_system": "NCI/ADR-RES", "test": "Anticancer activity against human NCI/ADR-RES cells assessed as cell growth inhibition incubated for 48 hrs by SRB method", "procedure,_shortened": "as §1"}, "SNB-19": {"test_system": "SNB-19", "test": "Anticancer activity against human SNB-19 cells assessed as cell growth inhibition incubated for 48 hrs by SRB method", "procedure,_shortened": "as §1"}, "MCF7": {"test_system": "MCF7", "test": "Anticancer activity against human MCF7 cells assessed as cell growth inhibition incubated for 48 hrs by SRB method", "procedure,_shortened": "as §1"}, "HOP-62": {"test_system": "HOP-62", "test": "Anticancer activity against human HOP-62 cells assessed as cell growth inhibition incubated for 48 hrs by SRB method", "procedure,_shortened": "as §1"}, "HCC 2998": {"test_system": "HCC 2998", "test": "Anticancer activity against human HCC 2998 cells assessed as cell growth inhibition incubated for 48 hrs by SRB method", "procedure,_shortened": "as §1"}, "RPMI-8226": {"test_system": "RPMI-8226", "test": "Anticancer activity against human RPMI-8226 cells assessed as cell growth inhibition incubated for 48 hrs by SRB method"}, "BT-549": {"test_system": "BT-549", "test": "Anticancer activity against human BT-549 cells assessed as cell growth inhibition incubated for 48 hrs by SRB method", "procedure,_shortened": "as §1"}, "NCI-H23": {"test_system": "NCI-H23", "test": "Anticancer activity against human NCI-H23 cells assessed as cell growth inhibition incubated for 48 hrs by SRB method", "procedure,_shortened": "as §1"}, "MDA-MB-231": {"test_system": "MDA-MB-231", "test": "Anticancer activity against human MDA-MB-231 cells assessed as cell growth inhibition incubated for 48 hrs by SRB method", "procedure,_shortened": "as §1"}, "NCI-H226": {"test_system": "NCI-H226", "test": "Anticancer activity against human NCI-H226 cells assessed as cell growth inhibition incubated for 48 hrs by SRB method", "procedure,_shortened": "as §1"}, "A549": {"test_system": "A549", "test": "Anticancer activity against human A549 cells assessed as cell growth inhibition incubated for 48 hrs by SRB method", "procedure,_shortened": "as §1"}, "786-0": {"test_system": "786-0", "test": "Anticancer activity against human 786-0 cells assessed as cell growth inhibition incubated for 48 hrs by SRB method", "procedure,_shortened": "as §1"}, "SF-268": {"test_system": "SF-268", "test": "Anticancer activity against human SF-268 cells assessed as cell growth inhibition incubated for 48 hrs by SRB method", "procedure,_shortened": "as §1"}, "A498": {"test_system": "A498", "test": "Anticancer activity against human A498 cells assessed as cell growth inhibition incubated for 48 hrs by SRB method", "procedure,_shortened": "as §1"}},
  "data": [
    {"smiles": "C=C1C(=O)O[C@H]2[C@H]1CC/C(COC(=O)NCc1ccccc1OC)=C\\CC[C@@]1(C)O[C@@H]21", "values": [
      {"measurement": "GI50", "setting": "IGROV-1", "value": 1.48, "unit": "µM"},
      {"measurement": "GI50", "setting": "UO-31", "value": 1.04, "unit": "µM"},
      {"measurement": "GI50", "setting": "HOP-92", "value": 1.49, "unit": "µM"},
      {"measurement": "GI50", "setting": "CAKI-1", "value": 3.23, "unit": "µM"},
      {"measurement": "GI50", "setting": "OVCAR-5", "value": 0.87, "unit": "µM"},
      {"measurement": "GI50", "setting": "LOX IMVI", "value": 1.43, "unit": "µM"},
      {"measurement": "GI50", "setting": "UACC-62", "value": 1.84, "unit": "µM"},
      {"measurement": "GI50", "setting": "EKVX", "value": 1.98, "unit": "µM"},
      {"measurement": "GI50", "setting": "U-251", "value": 2.2, "unit": "µM"},
      {"measurement": "GI50", "setting": "SW-620", "value": 0.76, "unit": "µM"},
      {"measurement": "GI50", "setting": "HCT-15", "value": 1.04, "unit": "µM"},
      {"measurement": "GI50", "setting": "HCT-116", "value": 0.54, "unit": "µM"},
      {"measurement": "GI50", "setting": "Malme-3M", "value": 1.89, "unit": "µM"},
      {"measurement": "GI50", "setting": "NCI-H522", "value": 0.35, "unit": "µM"},
      {"measurement": "GI50", "setting": "OVCAR-8", "value": 1.78, "unit": "µM"},
      {"measurement": "GI50", "setting": "[1]", "value": 0.49, "unit": "µM"},
      {"measurement": "GI50", "setting": "MDA-MB-468", "value": 0.66, "unit": "µM"},
      {"measurement": "GI50", "setting": "OVCAR-4", "value": 1.57, "unit": "µM"},
      {"measurement": "GI50", "setting": "TK-10", "value": 1.38, "unit": "µM"},
      {"measurement": "GI50", "setting": "KM12", "value": 3.53, "unit": "µM"},
      {"measurement": "GI50", "setting": "M14", "value": 1.1, "unit": "µM"},
      {"measurement": "GI50", "setting": "SF-539", "value": 1.53, "unit": "µM"},
      {"measurement": "GI50", "setting": "RXF 393", "value": 1.27, "unit": "µM"},
      {"measurement": "GI50", "setting": "HT-29", "value": 1.22, "unit": "µM"},
      {"measurement": "GI50", "setting": "K562", "value": 0.82, "unit": "µM"},
      {"measurement": "GI50", "setting": "SNB-75", "value": 2.44, "unit": "µM"},
      {"measurement": "GI50", "setting": "CCRF-CEM", "value": 0.48, "unit": "µM"},
      {"measurement": "GI50", "setting": "NCI/ADR-RES", "value": 2.29, "unit": "µM"},
      {"measurement": "GI50", "setting": "SNB-19", "value": 1.57, "unit": "µM"},
      {"measurement": "GI50", "setting": "MCF7", "value": 3.13, "unit": "µM"},
      {"measurement": "GI50", "setting": "HOP-62", "value": 3.69, "unit": "µM"},
      {"measurement": "GI50", "setting": "HCC 2998", "value": 1.82, "unit": "µM"},
      {"measurement": "GI50", "setting": "RPMI-8226", "value": 1.77, "unit": "µM"},
      {"measurement": "GI50", "setting": "BT-549", "value": 1.47, "unit": "µM"},
      {"measurement": "GI50", "setting": "NCI-H23", "value": 1.74, "unit": "µM"},
      {"measurement": "GI50", "setting": "MDA-MB-231", "value": 0.69, "unit": "µM"},
      {"measurement": "GI50", "setting": "NCI-H226", "value": 2.11, "unit": "µM"},
      {"measurement": "GI50", "setting": "A549", "value": 3.07, "unit": "µM"},
      {"measurement": "GI50", "setting": "786-0", "value": 2.45, "unit": "µM"},
      {"measurement": "GI50", "setting": "SF-268", "value": 2.2, "unit": "µM"},
      {"measurement": "GI50", "setting": "A498", "value": 2.26, "unit": "µM"}
    ]}
  ]
}
